According to ChEMBL document CHEMBL6115053, “Optimization and Characterization of N-Acetamide Indoles as Antimalarials That Target PfATP4” (J Med Chem, 2025):
Converted amounts (≈) assume the structure as drawn. “And” between values parts separate entries of the source, which are not always exact repeats. Identical values can stand only once. Each block holds one molecule with its values, some of them ahead of it. The source made the active and inactive calls. The rule behind the calls is not given here.

How the values were obtained:
[1] = test system: Plasmodium falciparum; test: Antiplasmodial activity against asexual Plasmodium falciparum 3D7 infected in human […] cells assessed as reduction in parasite growth measured for 72 hrs by LDH assay; type: functional, organism-based; details: 3D7, 72 h
[2] = test system: HepG2; test: Cytotoxicity against human HepG2 cells assessed as inhibition of cell growth incubated for 48 hrs by celltiterglo assay; type: toxicity, cell-based; details: hepg2, 48 h
[3] = Aqueous solubility in PBS buffer at pH 7.4; type: physicochemical
[4] = Metabolic stability in human liver microsome assessed as intrinsic clearance; type: ADME; details: microsomes
[5] = Metabolic stability in rat hepatocyte […] assessed as intrinsic clearance measured per 10^6 cells; type: ADME, cell-based; details: hepatocytes
[6] = Lipophilicity, logD of compound at pH 7.4 by shake-flask method; type: physicochemical; details: buffer
[7] = target: T1, P-type sodium-transporting ATPase4 (Plasmodium falciparum (isolate 3D7), UniProt A0A143ZZK9); test: Inhibition of Plasmodium falciparum 3D7 ATP4
T1 sequence (A0A143ZZK9 whole entry): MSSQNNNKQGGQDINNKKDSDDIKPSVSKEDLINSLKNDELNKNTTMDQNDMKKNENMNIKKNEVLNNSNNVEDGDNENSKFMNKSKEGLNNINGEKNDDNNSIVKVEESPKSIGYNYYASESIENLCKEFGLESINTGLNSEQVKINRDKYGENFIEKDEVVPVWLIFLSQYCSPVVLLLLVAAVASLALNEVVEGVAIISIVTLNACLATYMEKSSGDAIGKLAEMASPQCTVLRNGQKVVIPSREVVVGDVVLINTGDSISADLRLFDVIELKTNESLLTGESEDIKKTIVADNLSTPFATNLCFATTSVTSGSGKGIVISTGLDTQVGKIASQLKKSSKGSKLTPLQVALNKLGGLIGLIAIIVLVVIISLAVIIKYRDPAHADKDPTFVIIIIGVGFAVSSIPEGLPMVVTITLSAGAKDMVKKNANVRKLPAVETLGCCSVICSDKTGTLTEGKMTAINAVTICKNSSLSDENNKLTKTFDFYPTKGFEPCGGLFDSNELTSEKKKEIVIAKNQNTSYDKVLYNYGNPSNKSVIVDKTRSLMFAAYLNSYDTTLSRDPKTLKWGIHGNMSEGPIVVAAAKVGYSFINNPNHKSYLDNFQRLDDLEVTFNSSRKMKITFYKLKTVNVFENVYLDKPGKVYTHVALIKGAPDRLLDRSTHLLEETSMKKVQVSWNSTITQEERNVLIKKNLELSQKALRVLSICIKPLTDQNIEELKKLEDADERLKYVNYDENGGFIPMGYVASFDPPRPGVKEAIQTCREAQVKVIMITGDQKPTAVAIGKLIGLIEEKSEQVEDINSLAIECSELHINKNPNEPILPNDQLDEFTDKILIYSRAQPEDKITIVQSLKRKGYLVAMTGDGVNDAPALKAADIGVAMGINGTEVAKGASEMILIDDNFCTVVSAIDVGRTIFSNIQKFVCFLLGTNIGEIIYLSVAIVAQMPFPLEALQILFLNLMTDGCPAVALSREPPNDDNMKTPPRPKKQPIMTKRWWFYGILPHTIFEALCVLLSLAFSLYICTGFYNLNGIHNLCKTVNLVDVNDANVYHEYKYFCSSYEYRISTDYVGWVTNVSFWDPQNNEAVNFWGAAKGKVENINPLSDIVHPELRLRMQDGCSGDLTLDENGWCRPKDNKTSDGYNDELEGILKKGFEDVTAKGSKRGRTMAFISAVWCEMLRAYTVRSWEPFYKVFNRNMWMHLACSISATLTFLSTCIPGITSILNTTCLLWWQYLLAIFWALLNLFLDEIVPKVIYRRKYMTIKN

[8] = Inhibition of Plasmodium falciparum Dd2 ATP4 G358S mutant assessed as reduction in Na+-ATPase activity incubated for 10 mins in presence of ATP
Summary of the method: (§1)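 Membranes were prepared from Dd2-Polδ parasites (wild-type PfATP4) or Dd2-Polδ-PfATP4G358S parasites. ATPase activity was read as Pi production, with 1 mM Na2ATP, at high [Na+] (152 mM) and low [Na+] (2 mM). PfATP4-associated activity is the high-Na+ minus low-Na+ Pi, expressed as % of the high-Na+ control, over a concentration range. Data are means ± SEM of 2–5 independent membrane preparations.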

[9] = Inhibition of Plasmodium falciparum Dd2 ATP4 assessed as reduction in Na+-ATPase activity incubated for 10 mins in presence of ATP; summary of the method: as §1
[10] = target: T2, P-type sodium-transporting ATPase4 (Plasmodium falciparum (isolate 3D7)) (UniProt A0A143ZZK9); test: Inhibition of Plasmodium falciparum 3D7 ATP4 assessed as reduction in Na+-ATPase activity at 2 uM incubated for 10 mins under high [Na+] condition in absence of KAE609
T2 sequence (whole entry): T1 sequence (A0A143ZZK9 whole entry)

[11] = Metabolic stability in mouse liver microsome assessed as intrinsic clearance; type: ADME; details: microsomes
[12] = Permeability across basolateral to apical side in human Caco-2 cells; type: ADME, cell-based
[13] = Permeability across apical to basolateral side in human Caco-2 cells; type: ADME, cell-based
[14] = test system: Plasmodium falciparum; test: Antimalarial activity against Plasmodium falciparum NF54 infected assessed as inhibition of male gamete formation incubated for 48 hrs by automated bright field microscopic analysis; type: functional, organism-based; details: NF54, 48 h
[15] = test system: Plasmodium falciparum; test: Antimalarial activity against Plasmodium falciparum NF54 infected assessed as inhibition of female gamete formation incubated for 48 hrs by automated bright field microscopic analysis; type: functional, organism-based; details: NF54, 48 h
[16] = test system: Plasmodium falciparum; test: Antiplasmodial activity against Plasmodium flaciparum NF54 stage V gametocytes infected in Anopheles stephensi with parasite infected blood meal assessed as reduction in oocyst count at 100 nM measured 7 days post blood infection by light microscopic analysis relative to control; type: functional; design: scale not given: the % may be the effect or the level left; details: time 7 day
Summary of the method: (§2)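 Stage V gametocytes of P. falciparum NF54 were treated with compound and fed to Anopheles stephensi in a standard membrane feeding assay. Midguts were dissected 7 days after the blood meal and oocysts counted. Results were given as average oocyst intensity ± SEM, with a t test against vehicle.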

[17] = test system: Plasmodium falciparum; test: Antiplasmodial activity against Plasmodium flaciparum NF54 stage V gametocytes infected in Anopheles stephensi with parasite infected blood meal assessed as reduction in oocyst count at 500 nM measured 7 days post blood infection by light microscopic analysis relative to control; type: functional; design: scale not given: the % may be the effect or the level left; details: time 7 day; summary of the method: as §2
[18] = test system: Plasmodium berghei; test: Antimalarial activity against Plasmodium berghei ANKA infected in female BALB/c mouse assessed as parasitemia at 50 mg/kg, po measured for 2 to 72 hrs post infection by Giemsa staining based light microscopy; type: functional; details: time 2-72 hrs
[19] = test system: Plasmodium berghei; test: Antimalarial activity against Plasmodium berghei ANKA infected in female BALB/c mouse assessed as reduction in parasitemia at 50 mg/kg, po measured for 2 to 72 hrs post infection by Giemsa staining based light microscopy; type: functional; design: scale not given: the % may be the effect or the level left; details: time 2-72 hrs
[20] = Tmax in CD-1 mouse at 20 mg/kg, po; type: ADME, organism-based; details: in vivo
[21] = Cmax in CD-1 mouse at 20 mg/kg, po; type: ADME, organism-based; details: in vivo
[22] = AUC (0 to last) in CD-1 mouse at 20 mg/kg, po; type: ADME, organism-based; details: in vivo
[23] = Half life in CD-1 mouse at 20 mg/kg, po; type: ADME, organism-based; details: in vivo
[24] = Clearance in CD-1 mouse at 20 mg/kg, po; type: ADME, organism-based; details: in vivo
[25] = test system: Plasmodium berghei; test: Antimalarial activity against Plasmodium berghei ANKA infected in female BALB/c mouse assessed as parasitemia at 30 mg/kg, po measured for 2 to 72 hrs post infection by Giemsa staining based light microscopy; type: functional; details: time 2-72 hrs
[26] = test system: Plasmodium berghei; test: Antimalarial activity against Plasmodium berghei ANKA infected in female BALB/c mouse assessed as reduction in parasitemia at 30 mg/kg, po measured for 2 to 72 hrs post infection by Giemsa staining based light microscopy; type: functional; design: scale not given: the % may be the effect or the level left; details: time 2-72 hrs

Structure (SMILES): Cn1cc(-c2ccc3c(C#N)cn(CC(=O)Nc4ccccc4Cl)c3c2)cn1
EC50 [1]: 240 nM | CC50 [2]: > 40 µM | solubility kinetic [3]: 4.9 µM (≈ 1.91 µg/mL) | intrinsic clearance (CLint) [4]: 62 µL/min/mg | intrinsic clearance (CLint) [5]: 59 uL/min/10^6 cells | logD [6]: 3 | IC50 [7]: 150 nM | IC50 [8]: 1100 nM | IC50 [9]: 230 nM and 1100 nM | inhibition [10]: Active

solubility kinetic [3]: < 2.5 µM | intrinsic clearance (CLint) [4]: < 3.5 µL/min/mg | intrinsic clearance (CLint) [11]: 6.8 µL/min/mg | intrinsic clearance (CLint) [5]: 2.6 uL/min/10^6 cells | logD [6]: 4.8 | permeability [12]: 1.5 10^-6 cm/s | permeability [13]: 0.8 10^-6 cm/s | EC50 [14]: 210 nM | EC50 [15]: 250 nM | Tmax [20]: 5.33 h | Cmax [21]: 700 ng/mL | AUC(0-t) [22]: 8190 ng·h/mL | half-life [23]: 130 min | CL/F [24]: 42 mL/min/kg
Structure (SMILES): COc1cc(NC(=O)Cn2cc(Cl)c3cc(F)c(-c4cnn(C)c4)cc32)cc(OC)c1OC
EC50 [1]: 13 nM | CC50 [2]: > 40 µM | Activity [16]: 59% | Activity [17]: 83% | Activity [18]: 15.3% | Activity [19]: 55%

Structure (SMILES): C[C@@H]1CC[C@H]2[C@@H](C)C(=O)O[C@@H]3O[C@@]4(C)CC[C@@H]1[C@]32OO4 [ARTEMISININ]
Activity [25]: 2.6% | Activity [26]: 92.4%
